This is an account of results in ChEMBL document CHEMBL1143574, “N-[18F] fluoroethylpiperidin-4ylmethyl acetate, a novel lipophilic acetylcholine analogue for PET measurement of brain acetylcholinesterase activity” (J Med Chem, 2005).

The target in data set [1] is T1, Acetylcholinesterase (Rattus norvegicus) (UniProt P37136).
T1 sequence (whole entry): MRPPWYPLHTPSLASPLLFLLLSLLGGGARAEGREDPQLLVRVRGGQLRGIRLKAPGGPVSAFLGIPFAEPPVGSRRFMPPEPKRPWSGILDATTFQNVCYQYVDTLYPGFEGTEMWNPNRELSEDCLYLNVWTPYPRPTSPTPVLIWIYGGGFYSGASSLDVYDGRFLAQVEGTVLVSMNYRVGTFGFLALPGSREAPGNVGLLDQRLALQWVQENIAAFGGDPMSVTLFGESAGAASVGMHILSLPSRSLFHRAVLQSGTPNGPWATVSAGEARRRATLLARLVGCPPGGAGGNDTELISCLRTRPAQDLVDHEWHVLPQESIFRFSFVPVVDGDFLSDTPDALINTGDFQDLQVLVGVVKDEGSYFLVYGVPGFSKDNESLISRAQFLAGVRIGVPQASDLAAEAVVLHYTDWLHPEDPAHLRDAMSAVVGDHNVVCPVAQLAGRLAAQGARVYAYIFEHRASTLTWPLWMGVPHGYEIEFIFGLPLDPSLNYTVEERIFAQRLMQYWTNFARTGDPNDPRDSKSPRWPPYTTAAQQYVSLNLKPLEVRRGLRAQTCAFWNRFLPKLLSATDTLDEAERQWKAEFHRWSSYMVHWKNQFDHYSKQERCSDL
As to the kind of experiment: Specificity for rat brain acetylcholinesterase as rate of hydrolysis using BW284c51. The gist of the method: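 Rat cerebral cortex homogenate (Wistar, male, 8 wk, n=3) in 0.1 M phosphate buffer pH 7.4, run with labeled ester (15 kBq) with or without BW284c51 (30 nM). Hydrolysis rate measured by TLC and phosphor imaging of remaining ester. Specificity = […].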

Data set [2] is described as follows: (§1) Partition coefficient (logP) measured in a mixture of 1-octanol/phosphate buffer (0.1 M, pH 7.4). The format is physicochemical. The gist of the method:
(§2)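 Labeled ester or metabolite added to 1:1 1-octanol/0.1 M phosphate buffer pH 7.4, shaken vigorously, equilibrated 1 h at room temperature. Phase radioactivity counted by gamma or liquid scintillation counter, purity checked by TLC. Value = organic/aqueous concentration ratio.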

Data set [3] in a line: as §1. The format is physicochemical. The gist of the method:
as §2
This is another data set of the same source.

A short description of data set [4]: First-order hydrolysis rate constant in rat cerebral cortical homogenate at a unit tissue concentration (g/mL) without inhibitor. It counts as ADME, tissue-based. An outline of the steps:
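Rat (Wistar, male, 8 wk, 210-230 g, n=3) cerebral cortex homogenized in ice-cold 0.1 M phosphate buffer pH 7.4 and diluted. Labeled ester (15 kBq) added to start reaction. Unchanged ester and metabolite separated by TLC and quantified by phosphor imaging. Rate = −ln(A2/A1)/(T2−T1)/C. Statistics by Games-Howell test.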

Setting [5] is: tested as the 11C-labelled form.
Setting [6] is: tested as the 18F-labelled form.

`CCC(=O)OC1CCN(C)CC1` displayed a Specificity in data set [1] (setting [5]) of 82%.
Turning to `CC(=O)OC1CCN(CC[18F])CC1`, the logD was -0.11 in data set [2] and -1.9 in data set [3]. For the same molecule, in data set [4], the Total rate came out at 0.1 min⁻¹.
With `CC(=O)OC1CCN(C)CC1`, the Specificity in data set [1] (setting [5]) came to 97%.
Turning to `CCC(=O)OC1CCN([11CH3])CC1`, the logD in data set [2] is -0.22; in data set [3], -2.2. Moreover, in data set [4], the Total rate worked out at 0.41 min⁻¹.
For the molecule `CC(=O)OCC1CCN(CCF)CC1`, the Specificity in data set [1] (setting [6]) came to 86%.
Turning to `CC(=O)OC1CCN([11CH3])CC1`, the results for the logD in data set [2] and in data set [3] were -0.3 and -2.2, respectively. In data set [4], this molecule showed a Total rate of 1.73 min⁻¹.
On the same counts, the results for `CC(=O)OCC1CCN(CC[18F])CC1` are 0.04, -1.3 and 1.67 min⁻¹.
Turning to `CC(=O)OC1CCN(CCF)CC1`, the Specificity in data set [1] (setting [6]) was found to be 65%.

A word on the logD: it is lipophilicity at a set pH, counting ionised and neutral species.
